From ChEMBL document CHEMBL3351814, “Discovery of selective hexapeptide agonists to human neuromedin U receptors types 1 and 2” (J Med Chem, 2014)
Activity calls are given as the source filed them. The calls are words filed in the database; no cut-off is given here. Where a SMILES comes first, the peptide text is derived from it. [ ]: non-standard residue; d: D form. The star is where a group is joined. Hydrocinnamoyl = O=C(CCc1ccccc1)*; hArg = N=C(N)NCCCC[C@H](N)C(=O)O; hPhe = N[C@@H](CCc1ccccc1)C(=O)O; Phg = N[C@H](C(=O)O)c1ccccc1; Pip = O=C(O)[C@@H]1CCCCN1; Dab = NCC[C@H](N)C(=O)O

Columns and labels:
Format in all cases: functional, cell-based
[1] = biological target: T1, Neuromedin-U receptor 1 (Mus musculus, UniProt O55040); test: Agonist activity at mouse NMUR1 expressed in HEK293 cells by calcium mobilization assay
T1 sequence (O55040 whole entry): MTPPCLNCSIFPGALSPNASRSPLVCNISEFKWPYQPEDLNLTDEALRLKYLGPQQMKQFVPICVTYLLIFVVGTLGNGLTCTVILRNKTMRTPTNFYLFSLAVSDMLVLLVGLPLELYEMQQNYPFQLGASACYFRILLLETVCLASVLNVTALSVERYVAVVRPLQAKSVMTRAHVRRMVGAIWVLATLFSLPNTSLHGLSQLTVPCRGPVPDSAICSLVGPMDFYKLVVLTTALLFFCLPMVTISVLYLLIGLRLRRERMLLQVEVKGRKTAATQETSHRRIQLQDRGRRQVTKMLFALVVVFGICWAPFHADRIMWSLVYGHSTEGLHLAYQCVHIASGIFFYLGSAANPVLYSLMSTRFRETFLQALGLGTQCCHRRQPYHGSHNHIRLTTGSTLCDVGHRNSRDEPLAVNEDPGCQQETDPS

[2] = biological target: Neuromedin-U receptor 2 (Mus musculus, UniProt Q8BZ39); test: Agonist activity at mouse NMUR2 expressed in HEK293 cells by calcium mobilization assay
[3] = biological target: T2, Neuromedin-U receptor 1 (Homo sapiens) (UniProt Q9HB89); test: Agonist activity at human NMUR1 expressed in HEK293 cells at 1 to 100 nM by calcium mobilization assay relative to NMU
T2 sequence (whole entry): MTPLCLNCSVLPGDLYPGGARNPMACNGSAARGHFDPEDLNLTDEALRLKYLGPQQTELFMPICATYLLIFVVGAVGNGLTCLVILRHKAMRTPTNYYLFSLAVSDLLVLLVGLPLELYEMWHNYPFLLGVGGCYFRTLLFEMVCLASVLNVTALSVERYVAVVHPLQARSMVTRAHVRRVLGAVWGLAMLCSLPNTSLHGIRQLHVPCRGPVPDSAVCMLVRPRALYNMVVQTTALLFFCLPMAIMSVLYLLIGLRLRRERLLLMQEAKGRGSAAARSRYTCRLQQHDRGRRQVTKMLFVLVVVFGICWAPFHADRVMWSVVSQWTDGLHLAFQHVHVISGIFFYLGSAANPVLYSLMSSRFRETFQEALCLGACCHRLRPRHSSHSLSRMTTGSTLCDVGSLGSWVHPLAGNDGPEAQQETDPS
Summary of the method: (§1)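 HEK293 cells transiently transfected with human NMUR1 or NMUR2 plasmid (FuGENE6), reseeded 18 h post-transfection at 4.0 × 10^4 cells/well on poly-D-lysine. After 18 h, loaded 40 min with 4 μM Fluo-4-AM in HBSS/HEPES/probenecid buffer pH 7.4 with 1% FCS, then washed. Peptides in buffer with 0.05% BSA and 0.001% Triton X-100. Maximal FLIPR signal expressed as % of hNMU at 1000 nM.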

[4] = biological target: Neuromedin-U receptor 2 (Homo sapiens, UniProt Q9GZQ4); test: Agonist activity at human NMUR2 expressed in HEK293 cells at 1 to 100 nM by calcium mobilization assay relative to NMU; summary of the method: as §1
Sequence of Neuromedin-U receptor 2 (Homo sapiens, UniProt Q9GZQ4) (Q9GZQ4 whole entry): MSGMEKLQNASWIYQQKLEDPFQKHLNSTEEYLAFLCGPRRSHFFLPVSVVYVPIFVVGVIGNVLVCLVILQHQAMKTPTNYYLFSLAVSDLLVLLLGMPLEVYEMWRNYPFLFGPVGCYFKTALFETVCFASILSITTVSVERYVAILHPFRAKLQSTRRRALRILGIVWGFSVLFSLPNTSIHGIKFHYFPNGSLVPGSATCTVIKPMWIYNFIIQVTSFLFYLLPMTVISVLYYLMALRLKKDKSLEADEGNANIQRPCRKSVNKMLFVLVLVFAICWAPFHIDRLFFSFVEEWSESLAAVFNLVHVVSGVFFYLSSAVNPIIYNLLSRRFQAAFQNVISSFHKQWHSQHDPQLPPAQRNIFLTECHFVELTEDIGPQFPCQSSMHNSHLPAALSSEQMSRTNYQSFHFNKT

Sequence of Neuromedin-U receptor 2 (Mus musculus, UniProt Q8BZ39) (Q8BZ39 whole entry): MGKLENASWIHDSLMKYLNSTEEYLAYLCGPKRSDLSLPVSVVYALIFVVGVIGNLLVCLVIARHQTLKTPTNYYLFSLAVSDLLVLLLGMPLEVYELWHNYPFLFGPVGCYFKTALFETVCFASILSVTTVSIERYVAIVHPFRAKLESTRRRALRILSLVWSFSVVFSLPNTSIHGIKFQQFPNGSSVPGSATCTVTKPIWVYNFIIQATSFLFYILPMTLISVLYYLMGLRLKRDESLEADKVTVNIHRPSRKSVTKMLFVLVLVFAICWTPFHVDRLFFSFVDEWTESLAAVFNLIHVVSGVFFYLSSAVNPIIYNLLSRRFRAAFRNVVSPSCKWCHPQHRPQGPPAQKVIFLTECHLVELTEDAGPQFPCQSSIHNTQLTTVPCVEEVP

Molecule	EC50 [1] [nM]	EC50 [2] [nM]	Activity [3]	Activity [4]
H-YFLFAPRN-NH2	2410	156	–	–
CC(C)C[C@H](NC(=O)CCc1ccccc1)C(=O)N[C@H](C(=O)N[C@@H](CCCNC(=N)N)C(=O)N1CCC[C@H]1C(=O)N[C@@H](CCCNC(=N)N)C(=O)N[C@@H](CC(N)=O)C(N)=O)c1ccccc1 (Hydrocinnamoyl-L[Phg]RPRN-NH2)	–	–	inactive	inactive
CC(C)C[C@H](NC(=O)CCc1ccccc1)C(=O)N[C@@H](Cc1ccccc1)C(=O)N[C@@H](CCCCNC(=N)N)C(=O)N1CCC[C@H]1C(=O)N[C@@H](CCCNC(=N)N)C(=O)N[C@@H](CC(N)=O)C(N)=O (Hydrocinnamoyl-LF[hArg]PRN-NH2)	–	–	Active	Active
CC(C)C[C@H](NC(=O)CCc1ccccc1)C(=O)N[C@@H](Cc1ccccc1)C(=O)N[C@@H](CCCNC(=N)N)C(=O)N1CCCC[C@H]1C(=O)N[C@@H](CCCNC(=N)N)C(=O)N[C@@H](CC(N)=O)C(N)=O (Hydrocinnamoyl-LFR[Pip]RN-NH2)	–	–	Active	Active
CC(C)C[C@H](NC(=O)CCc1ccccc1)C(=O)N[C@@H](Cc1ccccc1)C(=O)N[C@@H](CCCNC(=N)N)C(=O)N1CCC[C@H]1C(=O)N[C@@H](CCCNC(=N)N)C(=O)N[C@@H](CCC(N)=O)C(N)=O (Hydrocinnamoyl-LFRPRQ-NH2)	–	–	inactive	inactive
CC(C)C[C@H](NC(=O)[C@H](Cc1ccccc1)NC(=O)[C@@H](N)Cc1ccc(O)cc1)C(=O)N[C@@H](Cc1ccccc1)C(=O)N[C@@H](CCCNC(=N)N)C(=O)N1CCC[C@H]1C(=O)N[C@@H](CCCNC(=N)N)C(=O)N[C@@H](CC(N)=O)C(N)=O	9.5	3	–	–
CC(C)C[C@H](NC(=O)CCc1ccccc1)C(=O)N[C@@H](Cc1ccc(O)cc1)C(=O)N[C@@H](CCCNC(=N)N)C(=O)N1CCC[C@H]1C(=O)N[C@@H](CCCNC(=N)N)C(=O)N[C@@H](CC(N)=O)C(N)=O (Hydrocinnamoyl-LYRPRN-NH2)	–	–	inactive	inactive
CC(C)C[C@H](NC(=O)CCc1ccccc1)C(=O)N[C@@H](Cc1ccccc1)C(=O)N[C@@H](CCCNC(=N)N)C(=O)N1CCC[C@H]1C(=O)N[C@@H](CCCNC(=N)N)C(=O)N[C@@H](CCN)C(N)=O (Hydrocinnamoyl-LFRPR[Dab]-NH2)	–	–	inactive	inactive
CC(C)C[C@H](NC(=O)CCc1ccccc1)C(=O)N[C@@H](CCc1ccccc1)C(=O)N[C@@H](CCCNC(=N)N)C(=O)N1CCC[C@H]1C(=O)N[C@@H](CCCNC(=N)N)C(=O)N[C@@H](CC(N)=O)C(N)=O (Hydrocinnamoyl-L[hPhe]RPRN-NH2)	–	–	inactive	inactive
